Where “and” joins values, the source holds several entries; their conditions need not be identical. Identical values can stand only once. Entries after “also recorded” stand apart in the source; their conditions may differ. Blank lines part the entries; values can stand above or below the molecule they belong to.
What was measured:
acute leukemia model = acute leukemia model in mice ref 23; cited from earlier work
[1] = system: BRD2, BRD3, and BRD4 proteins; test: Western blotting of BET protein levels in RS4; type: cell-based, human
RS4;11 cell line [2] = test: Cell cycle arrest by flow cytometry; type: cell-based, human; conditions: RS4;11, 24 h
Method in brief: (§1)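 Cell cycle was read by propidium iodide staining and flow cytometry after 24 h exposure to the test compound at the indicated concentrations. RS4;11 or MOLM-13 cells were cultured in RPMI 1640 with 10% FBS and 1% penicillin–streptomycin at 37 °C, 5% CO₂, and used within three months of thawing.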

MOLM-13 cell line [3] = test: Cell cycle arrest by flow cytometry; type: cell-based, human; conditions: MOLM-13, 24 h
Method in brief: as §1

RS4;11 cell line [4] = test: Apoptosis induction by flow cytometry; type: cell-based, human; conditions: RS4;11, 24 h treatment
Method in brief: (§2)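 RS4;11 or MOLM-13 cells were grown in RPMI 1640 with 10% FBS and 1% penicillin–streptomycin at 37 °C, 5% CO₂, and used within three months of thawing. Cells were treated with the test compound at the indicated concentrations for 24 h. They were then stained with annexin V and propidium iodide and analysed by flow cytometry.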

MOLM-13 cell line [5] = test: Apoptosis induction by flow cytometry; type: cell-based, human; conditions: MOLM-13, 24 h treatment
Method in brief: as §2

BRD2, BRD3, and BRD4 = test: FP-based competitive binding assays, BET proteins overall; conditions: binding to BRD2, BRD3, BRD4; comparator 1 or 2
c-Myc [6] = test: Western blotting of c-Myc level in RS4; type: cell-based, human; conditions: for Concentration effectively down-regulating the level of c-Myc: RS4;11 cells, 24 h treatment, Western blot
Method in brief: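 RS4;11 cells (2 × 10⁶/well) were exposed for 24 h to the test compound at the indicated concentrations. Cells were lysed in RIPA buffer with protease inhibitors. Lysate (20 μg per lane) was separated by SDS–PAGE, transferred to PVDF, and immunoblotted for c-Myc, with GAPDH as the loading control.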

[7] = system: triple-negative human breast cancer; conditions: in vitro and in vivo ref 32; cited from earlier work
PARP and caspase-3 = test: Pharmacodynamic Western blotting of PARP and caspase-3 cleavage in RS4; type: in vivo, SCID mice; conditions: single intravenous dose, 5 mg/kg
Method in brief: (§3)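 SCID mice bearing RS4;11 xenografts were given one 5 mg/kg IV dose of the test compound and killed at 1, 3, 6 or 24 h; vehicle-treated mice were killed at 6 h. Two mice were used per time point, with one or two tumours each. Lysates were run on 4–20% gels and immunoblotted on PVDF for BRD2–4, c-Myc, PARP and caspase-3. Actin was the loading control, with ECL detection.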

[8] = Animal weight and signs of toxicity in RS4; type: in vivo; conditions: mice bearing RS4;11 xenografts, 5 mg/kg intravenously, three times a week for 3 weeks
Method in brief: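 Subcutaneous dorsal xenografts in SCID mice: 5 × 10⁶ RS4;11 cells in 50% Matrigel, one tumor per mouse. Mice randomised to treatment or vehicle groups at ~100 mm³. Dosing was intravenous every other day. Toxicity signs checked daily. Body weight recorded 2–3 times per week during treatment and at least weekly afterwards.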

[9] = Drug concentration in plasma; type: in vivo, SCID mice
Method in brief: (§4)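 Female SCID C.B-17 mice bearing RS4;11 tumours received a single 5 mg/kg IV dose in 20% PEG 400, 6% Cremophor EL and 74% PBS. Mice were killed at 1, 3, 6 and 24 h (two mice per time point, three tumours per time point). Plasma came from blood spun at 15 000 rpm for 10 min; tumours were frozen and ground in liquid nitrogen. Samples were kept at −80 °C and assayed by LC–MS/MS on a C18 column.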

[10] = system: BRD2, BRD3, and BRD4 proteins; test: Pharmacodynamic Western blotting of BET proteins in RS4; type: in vivo, SCID mice; conditions: single intravenous dose, 5 mg/kg
Method in brief: as §3

[11] = Drug concentration in RS4; type: in vivo, SCID mice
Method in brief: as §4

BRD3 = BRD3 (Homo sapiens, UniProt Q15059); test: Western blotting of BRD3 protein level in RS4; type: cell-based; conditions: RS4;11 cells, Western blot
Chain of BRD3 (Q15059 whole entry): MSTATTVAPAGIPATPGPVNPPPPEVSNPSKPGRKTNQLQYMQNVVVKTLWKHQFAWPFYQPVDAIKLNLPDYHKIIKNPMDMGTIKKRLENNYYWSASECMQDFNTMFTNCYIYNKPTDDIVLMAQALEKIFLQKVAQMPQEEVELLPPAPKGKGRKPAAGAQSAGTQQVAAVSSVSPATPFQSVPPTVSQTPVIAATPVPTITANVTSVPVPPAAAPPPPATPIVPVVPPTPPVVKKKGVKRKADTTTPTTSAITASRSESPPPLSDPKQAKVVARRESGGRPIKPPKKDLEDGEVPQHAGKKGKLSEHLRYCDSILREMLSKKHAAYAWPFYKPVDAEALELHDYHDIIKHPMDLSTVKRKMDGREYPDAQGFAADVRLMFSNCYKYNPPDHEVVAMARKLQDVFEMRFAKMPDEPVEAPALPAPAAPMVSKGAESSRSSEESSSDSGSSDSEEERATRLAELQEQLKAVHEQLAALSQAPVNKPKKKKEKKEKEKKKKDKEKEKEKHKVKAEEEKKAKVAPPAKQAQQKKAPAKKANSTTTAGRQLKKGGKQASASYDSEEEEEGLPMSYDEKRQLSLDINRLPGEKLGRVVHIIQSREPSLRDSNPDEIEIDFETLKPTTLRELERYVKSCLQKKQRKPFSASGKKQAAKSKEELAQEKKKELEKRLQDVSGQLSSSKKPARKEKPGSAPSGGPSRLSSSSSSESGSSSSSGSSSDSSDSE
Method in brief: (§5)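 RS4;11 cells (2 × 10⁶/well) were treated with the test compound at the indicated concentrations for 3 h or 24 h. Cells were lysed in RIPA buffer with protease inhibitors. Lysate (20 μg per lane) was separated by SDS–PAGE, blotted onto PVDF, and probed with BRD2, BRD3 and BRD4 antibodies, with GAPDH as the loading control.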

[12] = In vitro metabolite identification in mouse liver microsomes; type: in vitro ADME; conditions: 10 μM, MLM with β-NADPH, 37 °C, 20 and 40 min
Method in brief: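 Incubation was quenched with a 3-fold volume of ice-cold acetonitrile, then centrifuged at 15 000 rpm for 10 min; supernatant stored at −80 °C. Negative controls omitted NADPH or used boiled microsomes. Metabolites were identified by tandem mass spectrometry, starting from the parent's product ion spectrum to establish fragmentation.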

BRD2 = BRD2 (Homo sapiens, UniProt P25440); test: Western blotting of BRD2 protein level in RS4; type: cell-based; conditions: RS4;11 cells, Western blot
Chain of BRD2 (P25440 whole entry): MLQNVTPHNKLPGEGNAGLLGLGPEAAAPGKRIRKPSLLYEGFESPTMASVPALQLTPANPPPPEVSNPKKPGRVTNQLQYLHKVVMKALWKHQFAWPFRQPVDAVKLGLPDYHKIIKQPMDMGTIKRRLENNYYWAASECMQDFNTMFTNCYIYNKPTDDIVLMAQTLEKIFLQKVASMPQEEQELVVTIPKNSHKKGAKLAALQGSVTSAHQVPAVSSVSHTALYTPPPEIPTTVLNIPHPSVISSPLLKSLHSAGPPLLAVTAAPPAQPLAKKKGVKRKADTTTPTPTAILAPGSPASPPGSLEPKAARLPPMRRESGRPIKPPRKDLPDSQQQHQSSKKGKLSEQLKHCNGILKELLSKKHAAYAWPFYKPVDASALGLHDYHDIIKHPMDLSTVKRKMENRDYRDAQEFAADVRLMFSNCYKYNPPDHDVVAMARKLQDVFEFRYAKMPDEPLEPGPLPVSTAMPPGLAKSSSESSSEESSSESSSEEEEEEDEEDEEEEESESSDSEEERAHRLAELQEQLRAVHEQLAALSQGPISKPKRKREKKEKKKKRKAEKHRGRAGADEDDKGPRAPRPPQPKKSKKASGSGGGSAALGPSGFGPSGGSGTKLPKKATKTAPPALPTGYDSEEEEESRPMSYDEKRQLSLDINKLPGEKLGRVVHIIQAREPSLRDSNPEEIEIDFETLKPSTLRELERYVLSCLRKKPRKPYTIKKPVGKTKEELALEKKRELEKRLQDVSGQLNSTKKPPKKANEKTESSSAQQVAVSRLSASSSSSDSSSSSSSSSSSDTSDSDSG
Method in brief: as §5

c-Myc [13] = test: Pharmacodynamic Western blotting of c-Myc in RS4; type: in vivo, SCID mice; conditions: single intravenous dose, 5 mg/kg
Method in brief: as §3

BRD4 = BRD4 (Homo sapiens, UniProt O60885); test: Western blotting of BRD4 protein level in RS4; type: cell-based; conditions: RS4;11 cells
Method in brief: as §5

RS4;11 xenograft tumors = test: Antitumor efficacy in RS4; type: in vivo; conditions: mice, 5 mg/kg intravenously
Method in brief: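 Human RS4;11 leukaemia cells (5 × 10⁶, in 50% Matrigel) were injected subcutaneously on the dorsal side of SCID mice, one tumour per mouse. At ∼100 mm³, mice were randomised to treatment or vehicle groups. The test compound was given at 5 mg/kg IV every other day, three times a week, for 3 weeks. Tumours were measured by calipers 2–3 times weekly (V = LW²/2). Body weight and toxicity signs were monitored.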

[14] = system: MOLM-13 acute leukemia cell line; test: Cell growth inhibition; type: cell-based, human; conditions: MOLM13; comparator 23
[15] = system: RS4;11 acute leukemia cell line; test: Cell growth inhibition; type: cell-based, human; conditions: comparator 23
[16] = RS4;11 cells, 3 h treatment, Western blot
[17] = 1 h after single 5 mg/kg intravenous dose
[18] = 3 h after single 5 mg/kg intravenous dose
[19] = 6 h after single 5 mg/kg intravenous dose

SMILES: Cc1sc2c(c1C)C(c1ccc(Cl)cc1)=N[C@@H](CC(=O)NCCCCNC(=O)COc1cccc3c1C(=O)N(C1CCC(=O)NC1=O)C3=O)c1nnc(C)n1-2 (stereo partly shown) [Compound 4, dBET1, reference compound]
Inhibition of tumor growth in vivo compared with 1 (acute leukemia model): more effective
Effect on the level of BRD2, BRD3, and BRD4 proteins [1, 16]: effectively decrease

times more potent than 1 or 2 in binding (BRD2, BRD3, and BRD4): > 10 times
SMILES: CCn1nc(C2CC2)cc1Nc1nc(C(=O)NC)nc2[nH]c3cc(-c4c(C)noc4C)c(OC)cc3c12 [Compound 8, 4-((3-Cyclopropyl-1-ethyl-1H-pyrazol-5-yl)amino)-7-(3,5-dimethylisoxazol-4-yl)-6-methoxy-N-methyl-9H-pyrimido[4,5-b]indole-2-carboxamide]
Concentration effective in inducing cell cycle arrest (RS4;11 cell line [2]): 30 nM
Concentration effective in inducing cell cycle arrest (MOLM-13 cell line [3]): 30 to 100 nM
Effect of pretreatment on degradation of BRD2, BRD3, and BRD4 induced by 23 ([1]; RS4;11 cells, 2 h pretreatment, then 3 h treatment with 23 at 1 nM): effectively blocks
Effect on the level of BRD2–4 proteins ([1]; RS4;11 cells, 3 h, at both 100 and 300 nM): fails to decrease
Effect on the level of BRD2–4 proteins ([1]; RS4;11 cells, 24 h, all concentrations tested (30–1000 nM)): no effect
Concentration inducing robust apoptosis (RS4;11 cell line [4]): > 300 nM
Concentration inducing robust apoptosis (MOLM-13 cell line [5]): > 300 nM
Concentration effectively down-regulating the level of c-Myc (c-Myc [6]): 300 to 1000 nM

SMILES: CCn1nc(C2CC2)cc1Nc1nc(C(=O)NCCCCCc2cccc3c2CN(C2CCC(=O)NC2=O)C3=O)nc2[nH]c3cc(-c4c(C)noc4C)c(OC)cc3c12 (stereo not shown) [Compound 23, 4-((3-Cyclopropyl-1-ethyl-1H-pyrazol-5-yl)amino)-7-(3,5-dimethylisoxazol-4-yl)-N-(5-(2-(2,6-dioxopiperidin-3-yl)-1-oxoisoindolin-4-yl)pentyl)-6-methoxy-9H-pyrimido[4,5-b]indole-2-carboxamide]
Activity against triple-negative human breast cancer [7]: very potent and efficacious
Concentration effective in inducing cell cycle arrest (RS4;11 cell line [2]): 0.3 nM
Concentration effective in inducing cell cycle arrest (MOLM-13 cell line [3]): 1 to 3 nM
Onset of cleavage of PARP and caspase-3 in tumor tissue (PARP and caspase-3): 3 h
Time of peak cleavage of PARP and caspase-3 in tumor tissue (PARP and caspase-3): 6 h
Lowest concentrations effective in decreasing the level of BRD2, BRD3, and BRD4 proteins [1, 16]: 0.1 to 0.3 nM
Concentrations inducing degradation of BRD2, BRD3, and BRD4 proteins ([1]; RS4;11 leukemia cells): 30 to 100 pM
Concentration inducing robust apoptosis (RS4;11 cell line [4]): 3 to 10 nM
Concentration inducing robust apoptosis (MOLM-13 cell line [5]): 3 to 10 nM
Animal weight loss or signs of toxicity [8]: no animal weight loss or other signs of toxicity; also recorded: minimal body weight change; also recorded: no signs of toxicity
concn in plasma, individual mice [9, 17]: 362 ng/mL
concn in plasma, individual mice [9, 18]: 76.1 ng/mL
concn in plasma, individual mice [9, 19]: 7.4 ng/mL
Duration of reduction of BRD2, BRD3, and BRD4 proteins in tumor tissue [10]: > 24 h
Onset of reduction of BRD2, BRD3, and BRD4 proteins in tumor tissue [10]: 1 h
concn in tumor, individual tumor [11, 17]: 123 ng/g and 240.5 ng/g
concn in tumor, individual tumor [11, 18]: 89 ng/g and 120.5 ng/g
concn in tumor, individual tumor [11, 19]: 31.9 ng/g
Lowest concentration effective in decreasing the level of BRD3 protein (BRD3; 3 h treatment): 0.1 nM
Lowest concentration effectively reducing the level of BRD3 protein (BRD3; 24 h treatment): 0.1 nM
Major metabolite in mouse liver microsomes [12]: mono- or dihydroxylated product occurring in the alkyl chain in the linker
Lowest concentration effective in decreasing the level of BRD2 protein (BRD2; 3 h treatment): 0.3 nM
Lowest concentration effectively reducing the level of BRD2 protein (BRD2; 24 h treatment): 0.1 nM
times more potent than 8 in down-regulation of c-Myc protein (c-Myc [6]; RS4;11 cell line, comparator 8): > 1000 times
Concentration effectively down-regulating the level of c-Myc (c-Myc [6]): 0.1 nM
Duration of c-Myc down-regulation in tumor tissue (c-Myc [13]): at least 6 h
Lowest concentration effective in decreasing the level of BRD4 protein (BRD4; 3 h treatment, Western blot): 0.3 nM
Lowest concentration degrading BRD4 protein (BRD4; 24 h treatment): 30 pM
Lowest concentration effectively reducing the level of BRD4 protein (BRD4; 24 h treatment, Western blot): 0.03 nM
Antitumor activity against RS4;11 xenograft tumors (RS4;11 xenograft tumors): rapid tumor regression

SMILES: COc1cc2c(cc1-c1c(C)noc1C)[nH]c1nc(C(=O)NCCCCCc3cccc4c3CN(C3CCC(=O)NC3=O)C4=O)ncc12 (stereo not shown) [Compound 27, 7-(3,5-Dimethylisoxazol-4-yl)-N-(5-(2-(2,6-dioxopiperidin-3-yl)-1-oxoisoindolin-4-yl)pentyl)-6-methoxy-9H-pyrimido[4,5-b]indole-2-carboxamide]
times less potent than 23 in cell growth inhibition [14]: > 400 times
times less potent than 23 in cell growth inhibition [15]: > 10 000 times
